Data: ChEMBL document CHEMBL3286350, “Aplysinellamides A-C, bromotyrosine-derived metabolites from an Australian Aplysinella sp. marine sponge” (2014)
Calls of active or inactive are those of the source. The calls are words filed in the database; no cut-off is given here.

System: CCF-STTG1
Test: Induction of apolipoprotein E secretion from human CCF-STTG1 cells up to 40 uM after 96 hrs by ELISA
Type: functional, cell-based
Procedure, shortened: (§1)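 Human CCF-STTG1 astrocytoma cells were incubated with test compounds at concentrations of up to 40 μM for 96 h, and apolipoprotein E secretion was then measured. The assay was also applied to fractions.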

Row | Compound | Activity
1 | CN(C)CCCOc1c(Br)cc(CC[N+](C)(C)O)cc1Br | inactive
2 | CN(C)CCc1cc(Br)c(O)c(Br)c1 | inactive
3 | COc1ccc(CC(C(=O)O)[N+](C)(C)C)cc1Br (stereo not given) | inactive
4 | COc1c(Br)cc(C(=O)O)cc1Br | inactive
5 | COc1ccc(C[C@H](N)C(=O)NCCc2cc(Br)c(OCCCN(C)C)c(Br)c2)cc1Br | inactive
6 | COc1ccc(/C=C/C(=O)NCCCCC(=O)O)cc1Br | inactive
7 | COc1ccc(/C=C/C(=O)NCCCC[C@@H](N)C(=O)O)cc1Br | inactive
8 | COc1c(Br)cc(/C=C/C(=O)NCCCC[C@@H](N)C(=O)O)cc1Br | inactive
9 | CNCCc1cc(Br)c(OCCCN(C)C)c(Br)c1 | inactive

System: CCF-STTG1
Test: Induction of apolipoprotein E secretion from human CCF-STTG1 cells at 30 uM after 96 hrs by ELISA relative to control
Type: functional
Procedure, shortened: as §1

Row | Compound | fold change (FC)
10 | CN(C)CCCOc1c(Br)cc(CCN(C)C)cc1Br [APLYSAMINE] | 2
